Emax, EC50 and Activity data for 42 compounds are collected here from ChEMBL document CHEMBL1140467, “Small molecule ago-allosteric modulators of the human glucagon-like peptide-1 (hGLP-1) receptor” (Bioorg Med Chem Lett, 2007).

For test [1], the target named is T1, Glucagon-like peptide 1 receptor (Homo sapiens, UniProt P43220). The test can be described thus: Agonist activity at human GLP1 assessed as stimulation of cAMP relative to cAMP. It is filed as functional. An outline of the steps:
(§1)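 cAMP production was measured in a membrane-based assay at the human GLP-1 receptor. Potency is reported as EC50 and efficacy as Emax (%).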

For test [2], the target named is T1, Glucagon-like peptide 1 receptor. In words: Agonist activity at human GLP1 assessed as stimulation of cAMP. It is filed as functional. An outline of the steps:
as §1

Test [3] shares this target. The test can be described thus: Effect on augmentation of [125]GLP1 binding to human GLP1. The conditions noted are these: read-out: IC50 (the source's name). An outline of the steps: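 Test agents were incubated with human GLP-1 receptor and GLP-1, and the rise in GLP-1 binding was followed across agent concentrations. IC50 is the agent concentration giving 50% of its maximal augmentation of GLP-1 binding.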

The species named for test [4] is Mus musculus. In words: Effect on release of insulin in mouse islets. It counts as functional.
The test system of test [5] is Pancreas. The test can be described thus: Effect on release of insulin in perfused rat pancreas. It counts as functional, tissue-based.

SMILES strings stand for the structures. Activity calls are given as the source filed them. No cut-off for these calls is given here.

T1 sequence (P43220 whole entry): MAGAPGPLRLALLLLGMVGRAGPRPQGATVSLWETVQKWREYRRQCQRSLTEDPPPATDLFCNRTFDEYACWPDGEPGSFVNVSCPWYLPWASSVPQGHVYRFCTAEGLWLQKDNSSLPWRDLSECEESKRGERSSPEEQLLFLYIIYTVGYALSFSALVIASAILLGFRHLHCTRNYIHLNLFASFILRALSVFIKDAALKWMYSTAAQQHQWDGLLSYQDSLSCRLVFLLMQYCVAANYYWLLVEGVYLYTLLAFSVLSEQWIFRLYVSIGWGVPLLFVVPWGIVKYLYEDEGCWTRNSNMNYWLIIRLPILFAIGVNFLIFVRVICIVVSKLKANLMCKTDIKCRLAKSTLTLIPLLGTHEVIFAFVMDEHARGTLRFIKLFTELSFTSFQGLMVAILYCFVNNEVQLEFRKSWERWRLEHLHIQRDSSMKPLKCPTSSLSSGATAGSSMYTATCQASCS

For `CC(C)Sc1nc2cc(Cl)c(Cl)cc2nc1S(C)(=O)=O`, in test [1], the Emax was found to be 46%.
Turning to `CS(=O)(=O)c1nc2cc(Cl)c(Cl)cc2nc1NC1CCCc2ccccc21` (stereo unspecified), the Emax in test [1] was 69%. Besides, the EC50 in test [2] was 0.433 µM.
Turning to `Cc1nnc([S+]([O-])c2nc3cc(Cl)c(Cl)cc3nc2C(C)C)s1` (stereo unspecified), in test [1], the Emax was 19%. Moreover, the EC50 in test [2] worked out at 5.1 µM.
As for `CCC(C)Nc1nc2cc(Cl)c(Cl)cc2nc1S(C)(=O)=O` (stereo unspecified), in test [1], the Emax stood at 94%. In addition, the EC50 in test [2] was determined as 0.175 µM.
Consider `CCNc1nc2cc(Cl)c(Cl)cc2nc1S(C)(=O)=O`, for which, in test [1], the Emax was 46%. Besides, the EC50 in test [2] amounted to 0.725 µM; in test [3] it was 0.109 µM.
Turning to `CCOC(=O)c1nc2cc(Cl)c(Cl)cc2nc1C(F)(F)F`, in test [1], the Emax is under 2%.
For `CC(=O)NNc1nc2cc(Cl)c(Cl)cc2nc1S(C)(=O)=O`, in test [1], the Emax worked out at 32%. For the same compound, in test [2], the EC50 came to 14 µM.
In the case of `CC(C)c1nc2cc(Cl)c(Cl)cc2nc1S(=O)(=O)CCC1OCCO1`, the Emax in test [1] was 71%. The EC50 was determined as 3 µM in test [2] and 0.551 µM in test [3].
The like results for `CCOC(=O)c1nc2cc(Cl)c(Cl)cc2nc1S(C)(=O)=O` were, in that order, 24%, over 10 µM and 3.1 µM.
As to `CS(=O)(=O)c1nc2cc(Cl)c(Cl)cc2nc1N1CCCC1`, the Emax in test [1] is 72%. Also, in test [2], the EC50 is 2.2 µM.
With `Nc1nc2cc(Cl)c(Cl)cc2nc1C(F)(F)F`, in test [1], the Emax is under 2%.
Consider `CS(=O)(=O)c1nc2cc(Cl)c(Cl)cc2nc1C(F)(F)F`, for which the Emax in test [1] came out at 40%. The EC50 is 2.6 µM in test [2] and 0.091 µM in test [3].
Consider `CC(C)c1nc2cc(Cl)c(Cl)cc2nc1S(=O)(=O)Cc1ccc(S(=O)(=O)CC2CC2)cc1`, for which the Emax in test [1] amounted to 64%. In addition, the EC50 in test [2] turned out to be 3.3 µM.
With `CC(C)Nc1nc2cc(Cl)c(Cl)cc2nc1S(C)(=O)=O`, the Emax in test [1] came out at 82%. The EC50 in test [2] was 0.214 µM; in test [3], 0.107 µM.
In the case of `CS(=O)(=O)c1nc2cc(Cl)c(Cl)cc2nc1N`, the Emax in test [1] amounted to 24%. Also, in test [2], the EC50 is 6.3 µM.
Turning to `O=S1(=O)CCCc2nc3cc(Cl)c(Cl)cc3nc21`, in test [2], the outcome was inactive.
With `CC(C)(C)Nc1nc2c(Cl)cc(C(F)(F)F)cc2nc1S(C)(=O)=O`, in test [1], the Emax was 42%. The EC50 in test [2] amounted to 2.2 µM.
The like results for `CC(C)Nc1nc2c([N+](=O)[O-])c(Cl)c(Cl)cc2nc1S(C)(=O)=O` were, in that order, 38% and 1.5 µM.
Regarding `CC(C)c1nc2cc(Cl)c(Cl)cc2nc1S(C)(=O)=O`, in test [1], the Emax was found to be 35%. For the same compound, the EC50 in test [2] worked out at 5 µM; in test [3], 0.253 µM.
In the case of `CCOP(=O)(OCC)c1nc2cc(Cl)c(Cl)cc2nc1C(F)(F)F`, in test [1], the Emax is under 2%.
Regarding `CN(C)c1nc2cc(Cl)c(Cl)cc2nc1S(C)(=O)=O`, the Emax in test [1] was found to be 47%. Besides, the EC50 was 2.2 µM in test [2] and 0.53 µM in test [3].
In the case of `CC(C)Nc1nc2cc(Cl)c([N+](=O)[O-])c(C(F)(F)F)c2nc1S(C)(=O)=O`, the Emax in test [1] stood at 31%. The EC50 in test [2] was determined as 5 µM.
Turning to `CC(C)N(C)c1nc2cc(Cl)c(Cl)cc2nc1S(C)(=O)=O`, in test [1], the Emax amounted to 75%. Besides, the EC50 was found to be 1.8 µM in test [2] and 0.46 µM in test [3].
`CCN(CC)C(=O)c1nc2cc(Cl)c(Cl)cc2nc1C(C)C`: in test [1], the Emax was under 2%. For the same compound, the EC50 in test [3] was over 10 µM.
Regarding `CON(C)c1nc2cc(Cl)c(Cl)cc2nc1S(C)(=O)=O`, in test [1], the Emax is 52%. In addition, the EC50 in test [2] amounted to 2.6 µM.
Take `CC(C)(C)Nc1nc2cc(Cl)c(Cl)cc2nc1S(C)(=O)=O`: the Emax in test [1] amounted to 85%. Besides, the EC50 in test [2] stood at 0.155 µM. Also, the result in test [4] and in test [5] was Active.
Consider `CC(C)C(=O)c1nc2cc(Cl)c(Cl)cc2nc1C(C)C`, for which the Emax in test [1] was under 2%. Moreover, in test [3], the EC50 was over 10 µM.
`CCC(C)Nc1nc2cc(Cl)c([N+](=O)[O-])cc2nc1S(C)(=O)=O` (stereo unspecified): in test [1], the Emax came out at 44%. Besides, the EC50 in test [2] stood at 4.3 µM.
The like results for `COC(=O)CCNS(=O)(=O)c1ccc(CS(=O)(=O)c2nc3cc(Cl)c(Cl)cc3nc2C(C)C)cc1` were, in that order, 65% and 4.9 µM.
For `CC(C)c1nc2cc(Cl)c(Cl)cc2nc1[S+](C)[O-]` (stereo unspecified), in test [1], the Emax is 29%. Also, the figures for the EC50 in test [2] and in test [3] were 30 µM and 1.1 µM, respectively.
As to `CC(=O)NCCNc1nc2cc(Cl)c(Cl)cc2nc1S(C)(=O)=O`, in test [1], the Emax was 22%. In addition, the EC50 in test [2] was determined as 7.1 µM.
The like results for `CS(=O)(=O)c1nc2cc(Cl)c(Cl)cc2nc1NC1CCS(=O)(=O)C1` (stereo unspecified) were, in that order, 43% and 1.4 µM.
On to `CC(C)c1nc2cc(Cl)c(Cl)cc2nc1S(=O)(=O)Cc1ccc(S(C)(=O)=O)cc1`, for which the maximum response (Emax) in test [1] worked out at 63%. Besides, the EC50 in test [2] was 1.2 µM; in test [3] it was 0.459 µM.
Turning to `CC(C)n1c(S(C)(=O)=O)nc2cc(Cl)c(Cl)cc21`, the result in test [2] was inactive.
The same measure, in the same setting: with `COC(=O)c1cc2cc(Cl)c(Cl)cc2nc1S(C)(=O)=O` the entry was “inactive”.
Take `CS(=O)(=O)c1nc2cc(Cl)c(Cl)cc2nc1N1CCC(=O)N1`: in test [1], the Emax was 38%. In addition, the EC50 in test [2] worked out at 14 µM.
The like results for `Cc1nnc(S(=O)(=O)c2nc3cc(Cl)c(Cl)cc3nc2C(C)C)s1` were, in that order, 47% and 1 µM.
Take `CC(C)c1nc2cc(Cl)c(Cl)cc2nc1O`: the Emax in test [1] is under 2%.
Consider `CCCc1nc2cc(C)c(C)cc2nc1S(C)(=O)=O`, for which the Emax in test [1] is under 2%.
As for `CCCc1nc2cc(Cl)c(Cl)cc2nc1S(C)(=O)=O`, in test [1], the Emax was found to be 68%. The EC50 in test [2] turned out to be 1.2 µM; in test [3], 0.404 µM.
Consider `N#Cc1nc2cc(Cl)c(Cl)cc2nc1C(F)(F)F`, for which the Emax in test [1] was under 2%.
The same measure, in the same setting: the same measure for `CCCc1nc2cc(OC)c(OC)cc2nc1S(C)(=O)=O`: under 2%.
